Assay results: article PMC3629979 (Molecular imaging, 2010)

Tests used:
in vivo = details: female, athymic nude, mouse, U87MG tumor, iv, 0.5 nmol
U87MG tumor = experiment: In vivo NIRF optical imaging of U87MG tumor-bearing nude mice; details: for tumor to muscle ratio, time course: 1, 2 and 4 hours postinjection, in words; for tumor to muscle ratio, time course / tumor to muscle ratio: 0.5 nmol i.v.; for tumor to muscle ratio: light intensity ratio, 4 hours postinjection, mean ± SD, n = 3; for nonspecific tumor targeting / accumulation of unconjugated dye: Cy5.5 and Cy7 data not shown
[1] = for kidney uptake: 4 hours postinjection, 0.5 nmol i.v., ex vivo imaging, in words; for excretion route: inferred from kidney uptake at 4 hours postinjection
murine integrin β3 = experiment: Immunofluorescence colocalization in U87MG tumor sections, murine integrin β3; format: in vivo; details: 1 nmol i.v., 30 minutes postinjection; frozen tumor sections; one mouse
How it was run: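 Single female athymic nude mouse with subcutaneous U87MG xenograft (5 × 10⁶ cells, right front flank; tumours 100 to 300 mm³) given 1 nmol Cy5.5-labelled test compound by tail vein. Killed at 30 min, perfused with 20 mL PBS, tumour frozen-sectioned. Sections incubated 1 h at room temperature with hamster antimouse integrin β3 (1:100), then FITC secondary (1:200). Fluorescence microscopy overlay.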

| Compound | tissue uptake at 4 h (in vivo) [%ID/g] | tumor to muscle ratio, time course (U87MG tumor) | tumor to muscle ratio (U87MG tumor) | kidney uptake [1] | excretion route [1] | nonspecific tumor targeting / accumulation of unconjugated dye (U87MG tumor) | other results |
| --- | --- | --- | --- | --- | --- | --- | --- |
| CC1(C)C(=CC=C2CCCC(C=CC3=[N+](CCCCCC(=O)N[C@@H](CCC(=O)NCCCC[C@@H]4NC(=O)[C@@H](Cc5ccccc5)NC(=O)[C@H](CC(=O)O)NC(=O)CNC(=O)[C@H](CCCNC(=N)N)NC4=O)C(=O)NCCCC[C@@H]4NC(=O)[C@@H](Cc5ccccc5)NC(=O)[C@H](CC(=O)O)NC(=O)CNC(=O)[C@H](CCCNC(=N)N)NC4=O)c4ccc(S(=O)(=O)O)cc4C3(C)C)=C2Oc2ccc(S(=O)(=O)O)cc2)N(CCCCS(=O)(=O)[O-])c2ccc(S(=O)(=O)O)cc21 [IRDye800-RGD2, IRDye800-E[c(RGDfK)]2] | 2.71 ± 0.77 | increased tumor to muscle ratios from 1 to 4 hours | 3.31 ± 0.22 | high kidney uptake | mainly excreted by the renal route |  |  |
| Cy5.5-E[PEG4-c(RGDfK)]2 [Cy5.5-PEG4-RGD2] |  |  |  |  |  |  | colocalization with murine integrin β3 (murine integrin β3): good colocalization |
| CC1(C)C(/C=C/C2=C(Oc3ccc(S(=O)(=O)O)cc3)C(=C/C=C3/N(CCCCS(=O)(=O)O)c4ccc(S(=O)(=O)[O-])cc4C3(C)C)/CCC2)=[N+](CCCCCC(=O)O)c2ccc(S(=O)(=O)O)cc21 [IRDye800, reference compound] |  |  |  |  |  | only a lower nonspecific tumor accumulation |  |
| CCN1C(=CC=CC=CC=CC2=[N+](CCCCCC(=O)O)c3ccc(S(=O)(=O)O)cc3C2(C)C)C(C)(C)c2cc(S(=O)(=O)[O-])ccc21 [Cy7, reference compound] |  |  |  |  |  | relatively high tumor-nonspecific targeting |  |
| Cy5.5 [reference compound] |  |  |  |  |  | relatively high tumor-nonspecific targeting |  |
| CC1(C)C(=CC=C2CCCC(C=CC3=[N+](CCCCCC(=O)N[C@@H](CCC(=O)NCCOCCOCCOCCOCCC(=O)NCCCC[C@@H]4NC(=O)[C@@H](Cc5ccccc5)NC(=O)[C@H](CC(=O)O)NC(=O)CNC(=O)[C@H](CCCNC(=N)N)NC4=O)C(=O)NCCOCCOCCOCCOCCC(=O)NCCCC[C@@H]4NC(=O)[C@@H](Cc5ccccc5)NC(=O)[C@H](CC(=O)O)NC(=O)CNC(=O)[C@H](CCCNC(=N)N)NC4=O)c4ccc(S(=O)(=O)O)cc4C3(C)C)=C2Oc2ccc(S(=O)(=O)O)cc2)N(CCCCS(=O)(=O)[O-])c2ccc(S(=O)(=O)O)cc21 [IRDye800-PEG4-RGD2, IRDye800-E[PEG4-c(RGDfK)]2] | 5.87 ± 1.21 | increased tumor to muscle ratios from 1 to 4 hours | 4.63 ± 0.28 | high kidney uptake | mainly excreted by the renal route |  |  |
